TNF death inh: TNF-alpha cell death inhibition in Jurkat FADD-/- cells; Jurkat FADD-/- TNF necroptosis rescue, ATP luminescence, 24 h; 0 = TNF only, 100 = no-TNF cells; activation (protection from cell death), % at 10 µM; 0.068% of 220,000 active;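 active = activation, meaning protection from cell death, of at least 50% relative to plate controls; inactive = activation below 50%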;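 note: necroptosis triggered by 40 ng/mL TNF-alpha added together with compound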
zVAD death inh: L929 zVAD cell death inhibition | AID 1377 | L929 zVAD necroptosis rescue, ATP luminescence, 24 h; with zVAD 60 µM | 0.38% of 220,000 active | viability rescue, % at 10 µM;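 active = activation, scaled between plate controls, above about 75%, limit read from the data; inactive = activation under that limit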;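 note: 0% = zVAD with DMSO and 100% = DMSO alone without zVAD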
STAT3 act-1: STAT3 signaling activation; U3A cells, IL-6 STAT3-luciferase reporter, luminescence; 100% = signal with IL-6 EC80 alone; 0.91% of 190,000 active; activation (% of control), % at 5.6 µM;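 active = activation above the screen-wide mean of compound activation plus 3 SD, cut at about 130% in these data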;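 note: 0% = background luminescence of wells with medium and substrate only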
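Test system: human U3A cells carrying STAT3-luciferase construct; control set: IL-6-only wells as 100% reference; timing: compound pre-incubation 1 h before IL-6, then 6 h stimulation at 37 °C; also added: IL-6 stimulus at 33 ng/mL final; evaluation: % activation versus median of IL-6-stimulated wells; detection: reporter luminescence signal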
STAT1 blocker: inhibitors of IFN-gamma induced STAT1 signaling; NIH 3T3 STAT1-luciferase reporter, luminescence; inhibition, % at 5.5 µM; 0.35% of 200,000 active;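 active = inhibition above a set limit, the mean inhibition across all tested compounds plus 3 SD, cut at about 34% in these data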;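 note: 0% = IFN-gamma with DMSO and 100% = IFN-gamma with 300 µM nifuroxazide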
STAT3 blocker: inhibitors of IL-6 induced STAT3 signaling; 0.89% of 190,000 active; inhibition, % at 5.5 µM; U3A cells, IL-6 STAT3-luciferase reporter, luminescence; host cell line lacks STAT1; AID 862;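 active = inhibition above the mean inhibition across all screened compounds plus 3 SD, cut at about 44% in these data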;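 note: 0% = DMSO only wells and 100% = 100 µM nifuroxazide control wells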
STAT3 act-2: STAT3 activation, confirmation assay; shares compounds with STAT3 act-1; U3A STAT3-luciferase reporter, IL-6 potentiation, luminescence; U3A cells lack STAT1; 100 means same as IL-6 alone; potentiation (% of control), % at 5.7 µM; 64% of 1,200 active; AID 1267;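 active = percent activation of the STAT3 luciferase reporter above a set limit taken from the earlier primary screen, cut at about 130% in these data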;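 note: 0% = background signal of medium plus substrate and 100% = median of IL-6 with DMSO wells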
NFkB act STAT3ct: counter-screen for STAT3 activators: NF-kappaB activation | human cells, NF-kappaB reporter activation | AID 1309 | shares compounds with STAT3 act-1 | activation (% of control), % at 5.7 µM | 11% of 1,200 active; in the data active = activation above about 120%;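 note: reporter induced by TNF-alpha stimulation; 100% = median of stimulated DMSO wells and 0% = no signal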
STAT1 act STAT3c: activates STAT1, counter-screen to STAT3 activators. shares compounds with STAT3 act-1. NIH 3T3 STAT1-luciferase reporter, IFN-gamma, luminescence. activation (% of control), % at 5.7 µM. 13% of 1,200 active. AID 1318;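 active = activation above the solvent-only control well mean plus 3 SD, set per screening run, cut at about 120% in these data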;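 note: 100% = IFN-gamma with DMSO median signal so 100% means no change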
* marks the source's active call; other numbers are inactive results; · = no result shown. Compounds with a hit are over-represented: about 2.1% of the library has one in this group of screens.

SMILES	TNF death inh	zVAD death inh	STAT3 act-1	STAT1 blocker	STAT3 blocker	STAT3 act-2	NFkB act STAT3ct	STAT1 act STAT3c
COc1ccc(C2c3ccc(O)cc3Oc3ncn(CCCO)c(=N)c32)cc1 (centres undefined)	1.5	0.8	·	·	·	·	·	·
O=C(NC(=S)Nc1ccccc1N1CCCC1)c1ccc(F)cc1	-3.1	-0.5	145.1*	7.5	-39.0	149.2*	104.4	91.3
CSc1nsc(SCC(=O)NC2CCCCC2)n1	3.0	-0.2	137.0*	-0.2	-34.9	128.2	110.2	114.5
Cn1c(=O)oc2cc(S(=O)(=O)NCCC(=O)N3CCc4ccccc43)ccc21	-0.6	0.7	140.3*	-1.6	-46.8	123.6	102.2	98.9
Cc1ccc(C(=O)c2cc([N+](=O)[O-])ccc2N2CCOCC2)cc1	-1.3	1.6	95.0	3.4	5.3	·	·	·
CCN(Cc1ccccc1)C(=O)CS(=O)(=O)c1ccccc1	0.6	1.2	104.0	3.9	2.6	·	·	·
CN1/C(=C\C=O)C(C)(C)c2ccccc21	-4.9	2.0	98.0	14.1	7.0	·	·	·
O=c1c(-c2cc3ccccc3o2)[n+]([O-])c2ccccc2n1OCc1ccccn1	-0.8	-0.1	128.3	-46.1	-27.9	·	·	·
C=C(C)Cn1c(CCCNC(=O)CC)nc2ccccc21	0.3	-0.3	95.6	3.1	8.3	·	·	·
CC(=O)Nc1cc(C)nn1-c1nc2ccccc2s1	-0.2	1.2	147.8*	-16.4	-44.2	181.1*	122.5*	144.2*
CCOC(=O)C1(Cc2ccc(OC)cc2)CCN(C(=O)c2cc3ccccc3[nH]2)CC1	2.0	2.1	156.5*	-20.2	-68.3	147.5*	109.2	116.6
O=C(/C(=C(\[O-])c1ccccc1)[n+]1ccc2ccccc2c1)c1ccc(Cl)cc1	0.5	0.6	151.7*	2.6	-52.6	155.8*	109.8	105.5
CCOC(=O)c1cc(=O)c2ccc(OCC(=O)Nc3ccc(F)cc3)cc2o1	2.8	1.6	·	·	·	·	·	·
Cc1oc(-c2ccccc2)nc1C(=O)Nc1nccs1	-1.8	0.5	140.5*	-14.5	-39.6	142.1*	107.3	113.1
CCOCCCNC(=O)C(NC(=O)Cc1cccs1)c1ccccc1 (centres undefined)	0.3	0.7	95.8	-3.2	12.5	·	·	·
O=C1C2CC=C(Cl)CC2C(=O)N1CCc1c[nH]c2ccccc12 (centres undefined)	3.0	6.8	141.3*	2.8	-43.2	148.8*	103.4	87.5
CCC(CC)NC(=O)c1cc([N+](=O)[O-])ccc1N1CCOCC1	1.1	0.3	98.0	-2.4	0.9	·	·	·
COc1ccc(C(=O)Oc2ccc(F)cc2C(=O)/C=C/c2ccc(OC)c(OC)c2)cc1	-5.2	-0.2	98.7	-1.4	0.1	·	·	·
Cc1ccc(S(=O)(=O)N(C)C)cc1NC(=O)CCc1c[nH]c2ccccc12	0.9	3.1	85.6	4.9	25.2	·	·	·
Cc1ccc(NC(=O)c2cc(N3CCOCC3)nc3ccccc23)cc1	-2.3	2.0	153.4*	3.3	-53.8	146.0*	101.7	97.5
O=C(Cc1ccccc1)c1nc2ccccc2s1	-2.9	1.7	142.7*	-8.5	-36.4	164.3*	127.8*	127.7*
O=C(CN1CCOCC1)Nc1ccc(Oc2ccccc2)cc1	-0.6	-0.4	95.5	8.5	6.7	·	·	·
Cc1ccc(-n2[nH]c(C)c(/C=N/c3ccccn3)c2=O)cc1	-7.0	-0.3	111.9	2.0	-8.8	·	·	·
O=C(NCc1ccco1)c1cccn2c(=O)c3cc4ccccc4cc3nc12	-11.0	-1.3	196.0*	-0.8	-108.6	162.4*	113.4	105.3
CN1N=C2c3ccccc3CCC2C1c1ccc(C(F)(F)F)cc1 (centres undefined)	-1.0	0.1	·	·	·	·	·	·
Cc1ccc(-n2[nH]c(C)c(C=Nc3cc(C)ccn3)c2=O)cc1	-9.5	-2.0	138.2*	-6.3	-41.9	102.2	100.6	102.7

High-throughput results from PubChem BioAssay.
